According to ChEMBL document CHEMBL1127616, “Synthesis, structural characterization, and antitumor properties of a novel class of large-ring platinum(II) chelate complexes incorporating the cis-1,4-diaminocyclohexane ligand in a unique locked boat conformation” (J Med Chem, 1994):

Legend:
P388 [1] = experiment: Tested for in vivo weight change against murine P388 leukemia at the dose of 5.0 mg/kg per injection; assay type: functional, organism-based; details: Mus musculus
Outline: (§1)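 Leukemia life-span assays used CD2F1 (Balb/c × DBA/2F1) mice weighing 18–22 g. Cells were inoculated IP on day 0, and compounds in 0.9% saline were given IP, dosed by average cage weight. Weight change is the difference in mean group weight between the last and first treatment days.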

L1210 [2] = experiment: Tested for the ratio of treated and control against solid tumor murine L1210 Pt-resistant leukemia 10 mg/kg per injection in experiment 2; T/C; assay type: functional, organism-based; details: Mus musculus
Outline: (§2)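 Murine leukemia life span assay in CD2F1 (Balb/c × DBA/2F1) mice, 18–22 g, randomized, with IP tumor cell inoculation on day 0. Depending on the model, the inoculum was 1 × 10^4 cells with IP dosing on days 3, 7 and 11, or 1 × 10^6 cells with IP dosing on days 1, 5 and 9. Drug was given in 0.9% saline, mg/kg per injection, by average cage weight. Read-outs were median day of death and %T/C. Mice alive 60 days after treatment counted as cured and were excluded.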

L1210 [3] = experiment: Tested for the ratio of number of survivors / total number after 60 days at the dose of 10 mg/kg per injection against murine leukemia L1210 experiment 2; assay type: functional, organism-based; details: Mus musculus
Outline: (§3)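 CD2F1 (Balb/c × DBA/2F1) mice, 18–22 g, randomized and inoculated IP with counted leukemia cells on day 0, then re-randomized. Three IP treatments, dissolved in 0.9% saline and dosed on average cage weight, with dose in mg/kg per injection across a full toxic-to-ineffective range. Median life span and %T/C were recorded. Survivors at 60 days were counted as cured and excluded from %T/C.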

L1210 [4] = experiment: Tested for in vitro growth inhibition against murine leukemia cell L1210DACH; assay type: functional, cell-based; details: Mus musculus
P388 [5] = experiment: Tested for in vitro growth inhibition against murine leukemia cell P388Pt4; assay type: functional, cell-based; details: Mus musculus
L1210 [6] = experiment: Tested for in vitro growth inhibition against murine leukemia cell L1210S; assay type: functional, cell-based; details: Mus musculus
Mus musculus [7] = experiment: Tested for the ratio of number of survivors / total number after 60 days at the dose of 5.0 mg/kg per injection against murine P388 Pt-resistant leukemia; assay type: functional, organism-based; outline: as §3
L1210 [8] = experiment: Tested for the ratio of number of survivors / total number after 60 days at the dose of 6.0 mg/kg per injection against murine L1210 Pt-resistant leukemia; assay type: functional, organism-based; details: Mus musculus; outline: as §3
Mus musculus [9] = experiment: Tested for median life span against solid tumor P388 leukemia at 5.0 mg/kg per injection; assay type: functional, organism-based; outline: as §2
L1210 [10] = experiment: Tested for in vitro growth inhibition against murine leukemia cell L1210PtR4; assay type: functional, cell-based; details: Mus musculus
Mus musculus [11] = experiment: Tested for in vivo weight change against murine P388 leukemia at the dose of 10 mg/kg per injection; assay type: functional, organism-based; outline: as §1
M5076 = experiment: Tested for net cell kill tumor burden reduction during therapy at the dose 9.0 mg/kg in M5076 sarcoma; assay type: functional, organism-based; set-up: dose 9 mg/kg; details: Mus musculus
Outline: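 Solid tumor growth delay assay; B16 melanoma and M5076 sarcoma were run in B6C3F1 (C57BL/6 × C3HF1) mice of 18–22 g. Tumor fragments were implanted SC on day 0, then drug in 0.9% saline was given IP on days 1, 5, 9 or days 3, 7, 11, mg/kg per injection. T − C is the difference in days for treated and control tumors to reach 750 mg. Net log cell kill is tumor burden reduction during therapy. Cured mice were excluded.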

L1210 [12] = experiment: Tested for median life span against solid tumor L1210 Pt-resistant leukemia at 6.0 mg/kg per injection; assay type: functional, organism-based; details: Mus musculus
Outline: (§4)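 CD2F1 mice weighing 18–22 g were inoculated IP with leukemia cells on day 0. Compounds in 0.9% saline were given IP in three injections, dosed by average cage weight, over a dose range from toxic to ineffective. Median life span was recorded, with cause of death assessed at necropsy and 60-day survivors counted as cured.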

L1210 [13] = experiment: Tested for in vivo weight change against murine L1210 Pt-resistant leukemia at the dose of 10 mg/kg per injection in experiment 2; assay type: functional, organism-based; details: Mus musculus; outline: as §1
L1210 [14] = experiment: Tested for in vitro growth inhibition against murine leukemia cell L1210DDP5; assay type: functional, cell-based; details: Mus musculus
Mus musculus [15] = experiment: Tested for the ratio of number of survivors / total number after 60 days at the dose of 10 mg/kg per injection against murine leukemia P388; assay type: functional, organism-based; outline: as §3
Mus musculus [16] = experiment: Tested for the ratio of treated and control against solid tumor murine P388 Pt-resistant leukemia 10 mg/kg per injection; T/C; assay type: functional, organism-based; outline: as §2
P388 [17] = experiment: Tested for in vitro growth inhibition against murine leukemia cell P388S; assay type: functional, cell-based; details: Mus musculus
L1210 [18] = experiment: Tested for the ratio of number of survivors / total number after 60 days at the dose of 4.0 mg/kg per injection against murine L1210 Pt-resistant leukemia in experiment 1; assay type: functional, organism-based; details: Mus musculus; outline: as §3
Mus musculus [19] = experiment: Tested for the ratio of treated and control against solid tumor murine P388 Pt-resistant leukemia 5.0 mg/kg per injection; T/C; assay type: functional, organism-based; outline: as §2
L1210 [20] = experiment: Tested for median life span against solid tumor L1210 leukemia at 10 mg/kg per injection in experiment 2; assay type: functional, organism-based; details: Mus musculus; outline: as §4
L1210 [21] = experiment: Tested for the ratio of number of survivors / total number after 60 days at the dose of 5.0 mg/kg per injection against murine leukemia L1210 experiment 2; assay type: functional, organism-based; details: Mus musculus; outline: as §3
Mus musculus [22] = experiment: Tested for in vivo weight change against murine P388 Pt-resistant leukemia at the dose of 5.0 mg/kg per injection; assay type: functional, organism-based; outline: as §1
Mus musculus [23] = experiment: Tested for the ratio of treated and control tumor to reach 750 mg against murine solid tumor colon carcinoma 2.5 mg/kg per injection; assay type: functional, organism-based
L1210 [24] = experiment: Tested for in vivo weight change against murine L1210 Pt-resistant leukemia at the dose of 3.0 mg/kg per injection in experiment 1; assay type: functional, organism-based; details: Mus musculus; outline: as §1
Mus musculus [25] = experiment: Tested for in vivo weight change against murine P388 leukemia at the dose of 3.7 mg/kg per injection in experiment 2; assay type: functional, organism-based; outline: as §1
L1210 [26] = experiment: Tested for the ratio of number of survivors / total number after 60 days at the dose of 2.5 mg/kg per injection against murine leukemia L1210 experiment 2; assay type: functional, organism-based; details: Mus musculus; outline: as §3
L1210 [27] = experiment: Tested for the ratio of treated and control against solid tumor murine L1210 Pt-resistant leukemia 3.0 mg/kg per injection in experiment 1;T/C; assay type: functional, organism-based; details: Mus musculus; outline: as §2
L1210 [28] = experiment: Tested for the ratio of number of survivors / total number after 60 days at the dose of 1.6 mg/kg per injection against murine L1210 Pt-resistant leukemia in experiment 2; assay type: functional, organism-based; details: Mus musculus; outline: as §3
Mus musculus [29] = experiment: Tested for the ratio of number of survivors / total number after 60 days at the dose of 3.7 mg/kg per injection against murine P388 Pt-resistant leukemia; assay type: functional, organism-based; outline: as §3
Mus musculus [30] = experiment: Tested for median life span against solid tumor P388 leukemia at 3.7 mg/kg per injection in experiment 2; assay type: functional, organism-based; outline: as §2
L1210 [31] = experiment: Tested for the ratio of treated and control against solid tumor murine L1210 leukemia 1.5 mg/kg per injection in experiment 1; T/C; assay type: functional, organism-based; details: Mus musculus; outline: as §2
Mus musculus [32] = experiment: Tested for the ratio of treated and control against solid tumor murine P388 Pt-resistant leukemia 3.7 mg/kg per injection; T/C; assay type: functional, organism-based; outline: as §2
L1210 [33] = experiment: Tested for median life span against solid tumor L1210 Pt-resistant leukemia at 1.6 mg/kg per injection in experiment 2; assay type: functional, organism-based; details: Mus musculus; outline: as §4
Mus musculus [34] = experiment: Tested for in vivo weight change against murine colon carcinoma at the dose of 2.5 mg/kg per injection; assay type: functional, organism-based
L1210 [35] = experiment: Tested for median life span against solid tumor L1210 leukemia at 1.5 mg/kg per injection in experiment 1; assay type: functional, organism-based; details: Mus musculus; outline: as §4
Mus musculus [36] = experiment: Tested for median life span against solid tumor P388 Pt-resistant leukemia at 3.7 mg/kg per injection; assay type: functional, organism-based; outline: as §2
L1210 [37] = experiment: Tested for the ratio of treated and control against solid tumor murine L1210 leukemia 2.5 mg/kg per injection in experiment 2; T/C; assay type: functional, organism-based; details: Mus musculus; outline: as §2

Q: CISPLATIN was tested. Which Weight change (P388 [1]) did it give?
A: Its Weight change is 0.2 g.

Q: What about the Ratio (L1210 [2]) of the same substance?
A: The Ratio was 120%.

Q: And the Survivors (L1210 [3])?
A: Its Survivors is 1.

Q: And the ID50 (L1210 [4])?
A: The ID50 was 0.52 µg/mL.

Q: And the ID50 (P388 [5])?
A: The ID50 was 10 µg/mL.

Q: And the ID50 (L1210 [6])?
A: The ID50 was 0.375 µg/mL.

Q: And the Survivors (Mus musculus [7])?
A: Its Survivors is 0.

Q: What about the Survivors (L1210 [8]) of the same substance?
A: The Survivors was 0.

Q: And the MLS (Mus musculus [9])?
A: Its MLS is 29 days.

Q: What about the ID50 (L1210 [10]) of the same substance?
A: The ID50 was 7.84 µg/mL.

Q: And the Weight change (Mus musculus [11])?
A: The Weight change was -5.5 g.

Q: What about the Log net cell kill (M5076) of the same substance?
A: The Log net cell kill was 0.8.

Q: What about the MLS (L1210 [12]) of the same substance?
A: Its MLS is 12 days.

Q: What about the Weight change (L1210 [13]) of the same substance?
A: The Weight change was -4.8 g.

Q: What about the ID50 (L1210 [14]) of the same substance?
A: Its ID50 is 4.11 µg/mL.

Q: And the Survivors (Mus musculus [15])?
A: Its Survivors is 3.

Q: And the T/C (Mus musculus [16])?
A: Its T/C is 123%.

Q: And the ID50 (P388 [17])?
A: Its ID50 is 0.128 µg/mL.

Q: And the Survivors (L1210 [18])?
A: Its Survivors is 0.

Q: And the T/C (Mus musculus [19])?
A: The T/C was 132%.

Q: What about the MLS (L1210 [20]) of the same substance?
A: The MLS was 18.5 days.

Q: What about the Survivors (L1210 [21]) of the same substance?
A: The Survivors was 0.

Q: And the Weight change (Mus musculus [22])?
A: Its Weight change is 1 g.

Q: For [Pt(cis-1,4-dach)CL2], which T-C (Mus musculus [23]) is on record?
A: The T-C was 3.8 days.

Q: What about the Weight change (L1210 [24]) of the same substance?
A: The Weight change was -4.3 g.

Q: What about the Weight change (Mus musculus [25]) of the same substance?
A: The Weight change was -6 g.

Q: And the 60-day survivors (L1210 [26])?
A: Its 60-day survivors is 1.

Q: What about the ID50 (L1210 [4]) of the same substance?
A: The ID50 was 1.08 µg/mL.

Q: What about the ID50 (P388 [5]) of the same substance?
A: Its ID50 is 1.43 µg/mL.

Q: And the ID50 (L1210 [6])?
A: Its ID50 is 0.248 µg/mL.

Q: And the Ratio (L1210 [27])?
A: Its Ratio is 167%.

Q: What about the 60-day survivors (L1210 [28]) of the same substance?
A: The 60-day survivors was 1.

Q: What about the Survivors (Mus musculus [29]) of the same substance?
A: Its Survivors is 0.

Q: And the MLS (Mus musculus [30])?
A: The MLS was 26 days.

Q: And the ID50 (L1210 [10])?
A: The ID50 was 1.21 µg/mL.

Q: And the Ratio (L1210 [31])?
A: The Ratio was 217%.

Q: What about the T/C (Mus musculus [32]) of the same substance?
A: Its T/C is 177%.

Q: What about the ID50 (L1210 [14]) of the same substance?
A: Its ID50 is 0.663 µg/mL.

Q: And the MLS (L1210 [33])?
A: The MLS was 15 days.

Q: What about the Weight change (Mus musculus [34]) of the same substance?
A: The Weight change was -4.2 g.

Q: What about the ID50 (P388 [17]) of the same substance?
A: The ID50 was 0.047 µg/mL.

Q: And the MLS (L1210 [35])?
A: Its MLS is 23 days.

Q: What about the MLS (Mus musculus [36]) of the same substance?
A: The MLS was 25.8 days.

Q: What about the Ratio (L1210 [37]) of the same substance?
A: The Ratio was 242%.
